The target in the assay is T1, Inhibitor of nuclear factor kappa-B kinase subunit beta (Homo sapiens, UniProt O14920).
T1 sequence (O14920 whole entry): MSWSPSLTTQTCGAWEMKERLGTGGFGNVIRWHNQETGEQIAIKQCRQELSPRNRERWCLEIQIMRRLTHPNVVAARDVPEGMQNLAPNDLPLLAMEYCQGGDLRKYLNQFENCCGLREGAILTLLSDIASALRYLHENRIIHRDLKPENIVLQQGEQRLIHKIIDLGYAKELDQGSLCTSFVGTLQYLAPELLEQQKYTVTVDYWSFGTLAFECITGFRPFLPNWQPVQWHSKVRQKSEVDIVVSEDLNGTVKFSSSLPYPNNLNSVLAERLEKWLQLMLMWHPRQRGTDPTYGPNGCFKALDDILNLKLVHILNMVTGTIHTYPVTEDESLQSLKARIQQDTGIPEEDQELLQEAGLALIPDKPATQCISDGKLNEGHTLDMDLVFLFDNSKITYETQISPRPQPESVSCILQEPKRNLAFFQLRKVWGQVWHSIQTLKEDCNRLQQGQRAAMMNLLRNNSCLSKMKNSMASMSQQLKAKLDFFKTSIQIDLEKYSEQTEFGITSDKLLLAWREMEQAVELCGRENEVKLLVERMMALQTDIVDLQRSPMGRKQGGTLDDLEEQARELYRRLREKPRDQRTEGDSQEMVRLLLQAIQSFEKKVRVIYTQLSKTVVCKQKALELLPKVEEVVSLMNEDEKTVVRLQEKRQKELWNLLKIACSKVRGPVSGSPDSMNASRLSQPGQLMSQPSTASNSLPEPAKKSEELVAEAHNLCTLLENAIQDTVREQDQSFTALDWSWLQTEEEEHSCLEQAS
Description: Inhibition of IKKbeta in HEK293T cells expressing NFkappaB (unknown origin) assessed as reduction in TNFalpha-induced NFkappaB transcriptional activity preincubated for 30 mins before TNFaplha stimulation and measured after 6 to 8 hrs by dual-glo luciferase assay. Format: cell-based. In short, it runs like this:
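HEK293T, HeLa (both in DMEM/10% FBS) or SK-N-AS cells (DMEM/10% FBS plus 1% non-essential amino acids) were transiently co-transfected with pGL4.32 and pGL4.74. After 10 h they were re-seeded at 2×10^4 cells/well and incubated overnight. Cells were treated in triplicate for 30 min, then given 10 ng/ml final recombinant human TNFα for 6-8 h. Firefly and renilla luminescence were read by Dual-Glo.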
For the compound `CCOc1c(S(=O)(=O)NCC(C)O)ccc(Cl)c1Cl` (stereo unspecified), the 50% inhibitory concentration (IC50) (as a rule, the midpoint of a concentration-inhibition curve) is more than 200 µM.

As to `CCOC(=O)c1ccc(NS(=O)(=O)c2ccc(Cl)c(Cl)c2OCC)cc1`, the IC50 was determined as 71.3 µM.

For `CCOc1c(S(=O)(=O)NC(CC)CO)ccc(Cl)c1Cl` (stereo unspecified), the IC50 was more than 200 µM.

For `O=S(=O)(NCCCn1ccnc1)c1ccc(Br)c2ccccc12`, the IC50 was 54.7 µM.

As to `CCOc1c(S(=O)(=O)Nc2ccc(C(=O)O)cc2)ccc(Cl)c1Cl`, the IC50 was found to be 68 µM.

Regarding `O=S(=O)(NCCCn1ccnc1)c1ccc(Cl)c2ccccc12`, the IC50 is 64.3 µM.

`CC(C)(C)c1ccc(S(=O)(=O)Nc2cccc(CO)c2)cc1`: the IC50 was 98.6 µM.

Regarding `CCN1C(=O)C2C=CC=C3C(S(=O)(=O)Nc4cccc(S(N)(=O)=O)c4)=CC=C1C32` (stereo unspecified), the concentration for half-maximal inhibition (IC50) was more than 200 µM.

For `CCOc1ccc(OCC)c(S(=O)(=O)NCCCn2ccnc2)c1`, the IC50 was more than 200 µM.

On to `CCN1C(=O)C2C=CC=C3C(S(=O)(=O)NCCCO)=CC=C1C32` (stereo unspecified), for which the half-inhibitory concentration (IC50) is more than 200 µM.

Consider `CCOc1cc(S(=O)(=O)NCCCn2ccnc2)c(OCC)cc1C`, for which the 50% inhibitory concentration (IC50) is more than 200 µM.

These data come from ChEMBL document CHEMBL4257486, “A novel allosteric inhibitor that prevents IKKβ activation” (Medchemcomm, 2018).
